Data published in the EternaBench riboswitch data.

Tested on: MS2 coat protein
Experiment: apparent Kd, MS2 coat protein; higher = weaker binding; RNA-MaP array; FMN 200 µM where present
How it was run: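 Stalled E. coli RNA polymerase transcribed each design on Illumina sequencing-chip clusters. The clusters were titrated with SNAP-549-labelled MS2 coat protein, starting at 0.7 or 1.5 nM and doubling up to 3 µM, first without ligand and then with constant ligand, in 100 mM Tris-HCl pH 7.5, 80 mM KCl, 4 mM MgCl2, BSA, DTT, yeast tRNA and Tween-20. Green signal was normalised to red-channel RNA signal and to the control-cluster median Fmax. The apparent Kd is the median of filtered binding-curve fits made for each cluster.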

[1] = designed as: OFF switch for flavin mononucleotide, no ligand
[2] = ligand present: flavin mononucleotide, designed as: OFF switch for flavin mononucleotide
[3] = designed as: ON switch for flavin mononucleotide, no ligand
[4] = ligand present: flavin mononucleotide, designed as: ON switch for flavin mononucleotide

Row | Sequence | apparent Kd [1] [nM] | apparent Kd [2] [nM] | apparent Kd [3] [nM] | apparent Kd [4] [nM]
1 | GCUGGGUCAGGAUAUACAAGAUCGAAAGAUCAAAGAUUCGUACAUGAGGAUCACCCAUGUAGAAGGGACUGGGC | 23.4 | 31.7 | – | –
2 | AGCUGUGGCCGAGGAUAUCACGAACCAUGGAAAACCAUGGAACUCAAACAUGAGGAUCACCCAUGUGAGAAGGCGGUCUCAGCA | 21.1 | 15.9 | – | –
3 | GGACAGUCAGGAUAUACAUGAGGAUCACCCAUGUUGAGAUGUGAAAGGGCGGGAGUAGGUAGAAGGGACGAGAG | 31.3 | 27.5 | – | –
4 | CCCGUGUGUUAAGGAUAUGGCAGGCGCGUUGAACCAGAAGGUAGCACAUGAGGAUCACCCAUGUGAAUGCUCACGACUCGAGCA | 40.1 | 23.6 | – | –
5 | AAACAUGUCCGAGGAUAUCUGAGAUCAUUUUCAAGAGAAGGCGGACAUGAGGAUCACCCAUGUCUCUCCUCAUCAACUCCACAU | 7.47 | 39.1 | – | –
6 | CGUAACUGCAUAGGAUAUUGUUACAUGAGGAUCACCCAUGUUUUUCGGAUUAUUUAUCUACUUAGCAAGAAGGAUGGAGUUACG | – | – | 6.82 | 4.74
7 | GUGUAGAUAGGAUAUGCAAGAGUCUAGCGAAGCUAGAUUCUACAUGAGGAUCACCCAUGUAGAAGGGUCUACAC | 18.3 | 16.1 | – | –
8 | AAAACGUGAGGAUAUCCAAUAUAUGACAUGAGGAUCACCCAUGUUUCCACUCGUACCUCCGGAGAAGGCACUUUUU | 54.6 | 44.9 | – | –
9 | UGUCGGAGCAGAGGAUAUUACAUGAGGAUCACCCAUGUAUGAACCAAUAGCUGGAAACAGCAAUGUAAGAAGGCUGCUCCGAUA | 11.8 | 166 | – | –
10 | UUUUAAUAAUAGAAGGAGCACUACAUGAGGAUCACCCAUGUGUUAGUAGUUAGGAUAUAUAAUAACAUGAGGAUCACCCAUGUA | – | – | 83.6 | 40.7
11 | ACAUACUUUCGAGGAUAUCGGUGAUAUAUUUAACGAGAAGGCGAUAAAAGAUAUAAACUUAUAGACAUGAGGAUCACCCAUGUA | – | – | 27.4 | 27.1
12 | GGAUAGGACAGAGGAUAUACCGAUAGGAUCUACUAUCGAAGAAUCCUCACAUGAGGAUCACCCAUGUAGAAGGCUGUCCUAUCG | 40.3 | 646 | – | –
13 | AGUAGGCAGUGAGGAUAUGUACUUGUAACGGUACAUGAGGAUCACCCAUGUGGUGGGAGUGGAGGACAGAAGGCACCGUUUGGG | – | – | 114 | 66.6
14 | AACUGACAUGAGGAUCACCCAUGUCAGGAUAUGACAUCGAAAAUAAAAUAAAUCGUUGUCAGAAGGGACAUGGG | 21.4 | 19.3 | – | –
15 | GCACCUCUAUUUGAACCGAUACGAACAUGAGGAUCACCCAUGUAGGAUAUGCUAAAAGUUGUGUUGCAGAAGGACAUUUAGUGC | 10.7 | 10.5 | – | –
16 | UGGUGAAGUGUAGGAUAUGGAGGUGGGUUUUGGCCAGAAGGACAUGAGGAUCACCCAUGUGGUAGAGGGUUGGUGGUGGCCCGU | 16.7 | 15.2 | – | –
17 | UAGUAUAAGGGCAUUAAACAUGAGGAUCACCCAUGUACGAUAGAGGAUAUGCAUUUCAGUUUAGAGUAGAAGGUUAGAGAAUAU | 39.1 | 47.4 | – | –
18 | AAUAACAGAGGAUAUACUAUUUUAUGUGUUUAUUGUUUUGAACAUGAGGAUCACCCAUGUAGAAGGCUGAUUGA | 47.8 | 56.3 | – | –
19 | GGAGAGCAAGGAUAUACAUGAGGAUCACCCAUGUACGGUCAUUUGGGCAUGUCUGUAAGUAGAAGGUGUUUUGG | 45.2 | 58.5 | – | –
20 | AGCCUGAGUCGAGGAUAUUAUGGAUCAAUUAAUACAUGAGGAUCACCCAUGUAAUUAAUUUAACAUGAGAAGGUGACUCAGGCA | – | – | 11.3 | 12.9
21 | AUAUCUCUGUAAGGAUAUAGAUGGUGUAAGCCUCCGACAUGAGGAUCACCCAUGUUAUAUGUUGUCUAGAAGGUACAGUGUCGG | – | – | 1110 | 898
22 | GGGCCCGGUGUGAGGAUAUGCCCGGGUAAAUUUGGGCAGAAGGCACAUGAGGAUCACCCAUGUAAGCCGGGUUU | 14.8 | 12.9 | – | –
23 | CCAGGCAGUGUGAGGAUAUGCUGGUGCUUGCAUCAGCAGAAGGCACAUGAGGAUCACCCAUGUGAAGAGCUUGG | 27.6 | 131 | – | –
24 | UUAAGUCAUGUAGGAUAUCCGAGGCGAAGCGUUGGAGAAGGACAUGAGGAUCACCCAUGUUCUAGCGUCUGAGUACAGAUGCAA | 22.7 | 33.7 | – | –
25 | GUGAUGAUCGAGAAGGCCACUACAUGAGGAUCACCCAUGUCGUGGUGUAUUGGAGGAUAUCGAUCGACGUCUUAUGAGGACAUA | 4.82 | 5.95 | – | –
26 | AAAACUGGAGGAUAUACAUGAGGAUCACCCAUGUGUGGGUAUACUGUGUCGGCGUCAGGUAGAAGGCCACAAAA | 108 | 88.7 | – | –
27 | AGGAAACAUGAGGAUCACCCAUGUAAAAGGUGGUUAGGAUAUGCGAUAAUAAAAAUAAUAGCAGAAGGGACAAGAA | – | – | 511 | 432
